Results: ChEMBL document CHEMBL3272224, “Synthesis and hypotensive activity of N-alkyl-N"-cyano-N'-pyridylguanidines” (J Med Chem, 1978)
The source made the active and inactive calls. The calls are words filed in the database; no cut-off is given here.

Assays:
[1] = Toxicity in po dosed Sprague-Dawley rat assessed as mortality after 7 days; format: organism-based; settings: in vivo
[2] = Toxicity in po dosed mouse assessed as mortality after 7 days; settings: in vivo
Rattus norvegicus [3] = assay: Toxicity in rat assessed as change in cardiac noradrenaline level at 0.1 mg/kg for 5 days; format: organism-based, Heart; set-up: dose 0.1 mg/kg; settings: in vivo, 120 h
Procedure, shortened: (§1)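 Rats were given single or repeated (5 days) administration, and cardiac noradrenaline levels were measured.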

Rattus norvegicus [4] = organism: Rattus norvegicus; assay: Toxicity in rat assessed as effect on contraction of nictitating membranes by preganglionic stimulation; format: organism-based, Nictitating membrane; settings: in vivo
Rattus norvegicus [5] = assay: Toxicity in rat assessed as change in cardiac noradrenaline level at 0.1 mg/kg; format: organism-based, Heart; set-up: dose 0.1 mg/kg; settings: in vivo; procedure, shortened: as §1
Rattus norvegicus [6] = assay: Hypotensive activity in spontaneously hypertensive Wistar-Okamoto rat assessed as maximum change in mean blood pressure at 0.5 mg/kg, po relative to control; format: functional
Procedure, shortened: (§2)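 Spontaneously hypertensive Wistar-Okamoto rats, five per dose, received compound orally, dissolved or suspended in 0.5% carboxymethylcellulose. Blood pressure was measured indirectly by tail cuff in restrained conscious rats before dosing and at 2, 4, 6, 8, 12 and 24 h. Maximum change was measured after a single administration and given as mean ± error.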

Rattus norvegicus [7] = assay: Hypotensive activity in spontaneously hypertensive Wistar-Okamoto rat assessed as maximum change in mean blood pressure at 2.5 mg/kg, po relative to control; format: functional; procedure, shortened: as §2
Canis familiaris [8] = assay: Hypotensive activity in conscious renal hypertensive dog assessed as time required for persistence of hypotensive effect at 0.25 mg/kg, po measured for 8 hrs; format: functional, Canis lupus familiaris
Procedure, shortened: (§3)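 Conscious renal hypertensive dogs received single oral doses in soft gelatin capsules, three per dose. Indirect standing blood pressure was read before dosing and hourly to 8 h. Duration (h) was the time the pressure stayed 15 mmHg or more below the initial value, which was taken as persistence of the hypotensive effect.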

Rattus norvegicus [9] = assay: Hypotensive activity in po dosed spontaneously hypertensive Wistar-Okamoto rat assessed as dose required to cause 30 mmHg fall of blood pressure administered for 5 days; format: functional; settings: 120 h, read-out: MED
Rattus norvegicus [10] = assay: Hypotensive activity in spontaneously hypertensive Wistar-Okamoto rat assessed as time required for persistence of hypotensive effect at 1 mg/kg, po; format: functional
Procedure, shortened: (§4)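 SHR (Wistar-Okamoto), five per dose, were given an oral dose in 0.5% carboxymethylcellulose. Indirect cuff pressure in restrained conscious rats was read before dosing and at 2, 4, 6, 8, 12 and 24 h. Duration (h) was scored while pressure remained 15 mmHg or more below the initial reading.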

Canis familiaris [11] = assay: Hypotensive activity in conscious renal hypertensive dog assessed as maximum change in mean blood pressure at 0.5 mg/kg, po measured for 8 hrs relative to control; format: functional, Canis lupus familiaris
Procedure, shortened: (§5)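 Renal hypertensive dogs, conscious, dosed orally in soft gelatin capsules, three dogs per dose. Mean blood pressure was taken indirectly with an Arteriosonde, standing animals in a semi-insonorized room, just before dosing and then hourly for 8 h. Maximum change was measured after a single administration and given as mean ± error.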

Rattus norvegicus [12] = assay: Toxicity in rat assessed as change in cardiac noradrenaline level at 1 mg/kg; format: organism-based, Heart; set-up: dose 1 mg/kg; settings: in vivo; procedure, shortened: as §1
Canis familiaris [13] = assay: Hypotensive activity in conscious renal hypertensive dog assessed as time required for persistence of hypotensive effect at 1 mg/kg, po measured for 8 hrs; format: functional, Canis lupus familiaris; procedure, shortened: as §3
Canis familiaris [14] = assay: Hypotensive activity in conscious renal hypertensive dog assessed as time required for persistence of hypotensive effect at 0.5 mg/kg, po measured for 8 hrs; format: functional, Canis lupus familiaris; procedure, shortened: as §3
Rattus norvegicus [15] = assay: Hypotensive activity in spontaneously hypertensive Wistar-Okamoto rat assessed as time required for persistence of hypotensive effect at 0.5 mg/kg, po; format: functional; procedure, shortened: as §4
Rattus norvegicus [16] = assay: Hypotensive activity in spontaneously hypertensive Wistar-Okamoto rat assessed as maximum change in mean blood pressure at 1 mg/kg, po relative to control; format: functional; procedure, shortened: as §2
Felis catus = organism: Felis catus; assay: Hypotensive activity in decerebrated cat; format: functional, organism-based
Canis familiaris [17] = assay: Hypotensive activity in conscious renal hypertensive dog assessed as maximum change in mean blood pressure at 0.25 mg/kg, po measured for 8 hrs relative to control; format: functional, Canis lupus familiaris; procedure, shortened: as §5
Canis familiaris [18] = assay: Hypotensive activity in conscious renal hypertensive dog assessed as maximum change in mean blood pressure at 1 mg/kg, po measured for 8 hrs relative to control; format: functional, Canis lupus familiaris; procedure, shortened: as §5
Rattus norvegicus [19] = assay: Hypotensive activity in spontaneously hypertensive Wistar-Okamoto rat assessed as time required for persistence of hypotensive effect at 2.5 mg/kg, po; format: functional; procedure, shortened: as §4
Rattus norvegicus [20] = assay: Toxicity in rat assessed as change in cardiac noradrenaline level at 1 mg/kg for 5 days; format: organism-based, Heart; set-up: dose 1 mg/kg; settings: in vivo, 120 h; procedure, shortened: as §1
Canis familiaris [21] = assay: Hypotensive activity in conscious renal hypertensive dog assessed as time required for persistence of hypotensive effect at 2 mg/kg, po measured for 8 hrs; format: functional, Canis lupus familiaris; procedure, shortened: as §3
Rattus norvegicus [22] = assay: Hypotensive activity in spontaneously hypertensive Wistar-Okamoto rat assessed as maximum change in mean blood pressure at 0.25 mg/kg, po relative to control; format: functional; procedure, shortened: as §2
Rattus norvegicus [23] = assay: Hypotensive activity in spontaneously hypertensive Wistar-Okamoto rat assessed as time required for persistence of hypotensive effect at 0.1 mg/kg, po; format: functional; procedure, shortened: as §4
Rattus norvegicus [24] = assay: Hypotensive activity in po dosed spontaneously hypertensive Wistar-Okamoto rat relative to hydralazine; format: functional
Canis familiaris [25] = assay: Hypotensive activity in conscious renal hypertensive dog assessed as maximum change in mean blood pressure at 2 mg/kg, po measured for 8 hrs relative to control; format: functional, Canis lupus familiaris; procedure, shortened: as §5
Rattus norvegicus [26] = assay: Hypotensive activity in spontaneously hypertensive Wistar-Okamoto rat assessed as maximum change in mean blood pressure at 0.1 mg/kg, po relative to control; format: functional; procedure, shortened: as §2
Rattus norvegicus [27] = assay: Hypotensive activity in spontaneously hypertensive Wistar-Okamoto rat assessed as time required for persistence of hypotensive effect at 0.25 mg/kg, po; format: functional; procedure, shortened: as §4
Canis familiaris [28] = assay: Hypotensive activity in conscious renal hypertensive dog assessed as maximum change in mean blood pressure at 0.05 mg/kg, po measured for 8 hrs relative to control; format: functional, Canis lupus familiaris; procedure, shortened: as §5
Rattus norvegicus [29] = assay: Hypotensive activity in spontaneously hypertensive Wistar-Okamoto rat assessed as maximum change in mean blood pressure at 0.01 mg/kg, po relative to control; format: functional; procedure, shortened: as §2
Canis familiaris [30] = assay: Hypotensive activity in conscious renal hypertensive dog assessed as maximum change in mean blood pressure at 0.1 mg/kg, po measured for 8 hrs relative to control; format: functional, Canis lupus familiaris; procedure, shortened: as §5
Canis familiaris [31] = assay: Hypotensive activity in conscious renal hypertensive dog assessed as time required for persistence of hypotensive effect at 0.1 mg/kg, po measured for 8 hrs; format: functional, Canis lupus familiaris; procedure, shortened: as §3
Rattus norvegicus [32] = assay: Hypotensive activity in spontaneously hypertensive Wistar-Okamoto rat assessed as time required for persistence of hypotensive effect at 0.01 mg/kg, po; format: functional; procedure, shortened: as §4
Canis familiaris [33] = assay: Hypotensive activity in conscious renal hypertensive dog assessed as time required for persistence of hypotensive effect at 0.05 mg/kg, po measured for 8 hrs; format: functional, Canis lupus familiaris; procedure, shortened: as §3
Rattus norvegicus [34] = assay: Hypotensive activity in spontaneously hypertensive Wistar-Okamoto rat assessed as time required for persistence of hypotensive effect at 0.05 mg/kg, po; format: functional; procedure, shortened: as §4
Rattus norvegicus [35] = assay: Hypotensive activity in po dosed spontaneously hypertensive Wistar-Okamoto rat relative to guancydine; format: functional
Rattus norvegicus [36] = assay: Hypotensive activity in spontaneously hypertensive Wistar-Okamoto rat assessed as maximum change in mean blood pressure at 0.05 mg/kg, po relative to control; format: functional; procedure, shortened: as §2

SMILES: CCC(C)(C)NC(=NC#N)Nc1cccnc1
- LD50 at 168 h [1]: 14 mg/kg
- LD50 at 168 h [2]: > 1000 mg/kg
- Activity (Rattus norvegicus [3]): Non-toxic
- Activity (Rattus norvegicus [4]): Non-toxic
- Activity (Rattus norvegicus [5]): Non-toxic

SMILES: CC(N/C(=N\C#N)Nc1ccncc1)C(C)(C)C (stereo not drawn) [PINACIDIL ANHYDROUS]
- Activity (Rattus norvegicus [6]): -34 mmHg
- Activity (Rattus norvegicus [7]): -79 mmHg
- Time (Canis familiaris [8]): 4 h
- minimal effective dose (Rattus norvegicus [9]): 0.5 mg/kg
- Time (Rattus norvegicus [10]): >12 h
- Activity (Canis familiaris [11]): -43 mmHg
- Activity (Rattus norvegicus [12]): Non-toxic
- Time (Canis familiaris [13]): >8 h
- Time (Canis familiaris [14]): 6 h
- Time (Rattus norvegicus [15]): 8 h
- Activity (Rattus norvegicus [4]): Non-toxic
- Activity (Rattus norvegicus [16]): -68 mmHg
- Activity (Felis catus): Active
- Activity (Canis familiaris [17]): -26 mmHg
- Activity (Canis familiaris [18]): -67 mmHg
- Time (Rattus norvegicus [19]): >12 h
- Activity (Rattus norvegicus [20]): Non-toxic

SMILES: CC(=O)N(/C(=N\C#N)Nc1cccnc1)C(C)(C)C.O
- Time (Canis familiaris [21]): 8 h
- Activity (Rattus norvegicus [6]): -86 mmHg
- Activity (Rattus norvegicus [22]): -64 mmHg
- minimal effective dose (Rattus norvegicus [9]): 0.1 mg/kg
- Time (Rattus norvegicus [23]): 4 h
- LD50 at 168 h [1]: 615 mg/kg
- Activity (Canis familiaris [11]): -22 mmHg
- LD50 at 168 h [2]: > 1000 mg/kg
- fold change (FC) (Rattus norvegicus [24]): 2
- Time (Canis familiaris [14]): 2 h
- Time (Rattus norvegicus [15]): >8 h
- Activity (Rattus norvegicus [4]): Non-toxic
- Activity (Felis catus): Active
- Activity (Canis familiaris [25]): -75 mmHg
- Activity (Rattus norvegicus [26]): -30 mmHg
- Time (Rattus norvegicus [27]): 4 h

SMILES: CCC(C)(C)/N=C(\NC#N)Nc1cccnc1
- Activity (Canis familiaris [28]): -41 mmHg
- minimal effective dose (Rattus norvegicus [9]): 0.1 mg/kg
- Time (Rattus norvegicus [23]): 4 h
- Activity (Rattus norvegicus [29]): -27 mmHg
- Activity (Canis familiaris [30]): -69 mmHg
- Time (Canis familiaris [31]): >6 h
- Time (Rattus norvegicus [32]): 2 h
- Time (Canis familiaris [33]): 4 h
- Time (Rattus norvegicus [34]): 4 h
- fold change (FC) (Rattus norvegicus [35]): 100
- Activity (Felis catus): Active
- Activity (Rattus norvegicus [26]): >-100 mmHg
- Activity (Rattus norvegicus [36]): -72 mmHg

SMILES: NNc1nncc2ccccc12 [HYDRALAZINE]
- Activity (Rattus norvegicus [7]): -64 mmHg
- Time (Rattus norvegicus [10]): 4 h
- LD50 at 168 h [1]: 107 mg/kg
- Activity (Canis familiaris [11]): -21 mmHg
- Time (Canis familiaris [13]): 6 h
- Time (Canis familiaris [14]): 2 h
- Activity (Rattus norvegicus [16]): -36 mmHg
- Activity (Canis familiaris [18]): -42 mmHg
- Time (Rattus norvegicus [19]): >8 h

SMILES: N#CN/C(=N\CCc1ccccc1)Nc1ccncc1
- minimal effective dose (Rattus norvegicus [9]): 20 mg/kg
- LD50 at 168 h [2]: > 1000 mg/kg

SMILES: CC(C)(C)C/N=C(\NC#N)Nc1ccncc1
- minimal effective dose (Rattus norvegicus [9]): 5 mg/kg
- LD50 at 168 h [2]: 600 mg/kg

SMILES: CC(C)(N/C(=N\C#N)Nc1ccncc1)c1ccccc1
- minimal effective dose (Rattus norvegicus [9]): > 50 mg/kg
- LD50 at 168 h [2]: > 1000 mg/kg

SMILES: Cc1nn(C)c(C)c1N/C(=N/C#N)NC(C)(C)C
- minimal effective dose (Rattus norvegicus [9]): 5 mg/kg
- LD50 at 168 h [2]: > 1000 mg/kg

SMILES: CC(/N=C(\NC#N)Nc1ccncc1)c1ccccc1 (stereo not drawn)
- minimal effective dose (Rattus norvegicus [9]): 10 mg/kg
- LD50 at 168 h [2]: 600 mg/kg

SMILES: CCCN(CCC)S(=O)(=O)/N=C(/Nc1cccnc1)NC(C)(C)CC
- minimal effective dose (Rattus norvegicus [9]): > 50 mg/kg
- LD50 at 168 h [2]: > 1000 mg/kg

SMILES: N#CNC(=N)Nc1cccnc1
- minimal effective dose (Rattus norvegicus [9]): 50 mg/kg
- LD50 at 168 h [2]: > 1000 mg/kg

SMILES: N#CN/C(=N\CC1CCCO1)Nc1cccnc1 (stereo not drawn)
- minimal effective dose (Rattus norvegicus [9]): 50 mg/kg
- LD50 at 168 h [2]: > 1000 mg/kg

SMILES: N#C/N=C(/Nc1cccnc1)NC12CC3CC(CC(C3)C1)C2
- minimal effective dose (Rattus norvegicus [9]): 50 mg/kg
- LD50 at 168 h [2]: > 1000 mg/kg
